Values after ≈ are worked out from the molar mass of the structure shown.
What was measured:
[1] = target: T1, C5a anaphylatoxin chemotactic receptor 1 (Homo sapiens, UniProt P21730); experiment: Ability to inhibit binding of radiolabeled C5a anaphylatoxin to intact membrane bound receptor from human neutrophils.
T1 sequence (P21730 whole entry): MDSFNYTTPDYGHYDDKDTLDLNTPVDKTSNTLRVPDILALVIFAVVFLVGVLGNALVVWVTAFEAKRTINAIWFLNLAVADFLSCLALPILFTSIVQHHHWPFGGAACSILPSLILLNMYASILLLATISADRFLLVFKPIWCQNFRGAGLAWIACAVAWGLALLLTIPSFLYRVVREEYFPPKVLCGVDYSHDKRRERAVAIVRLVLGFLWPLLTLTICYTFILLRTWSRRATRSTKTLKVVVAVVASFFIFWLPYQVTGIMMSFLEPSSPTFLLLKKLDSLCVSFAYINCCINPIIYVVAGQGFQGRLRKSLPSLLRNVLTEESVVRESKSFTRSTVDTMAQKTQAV
Outline: (§1)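 Buffer was HBSS with 10 mM pMSF and 0.5% BSA, HEPES pH 7.2. Compounds were added from 1% aqueous DMSO. Filtration used polyethyleneimine-soaked GF filters, read by gamma counting. Nonspecific binding was set with ≥20 ng unlabeled C5a. IC50 came from a four-parameter logistic fit.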

[2] = organism: Homo sapiens; experiment: Compound was tested for the inhibition of C5a- induced human neutrophil activation; type: functional
Outline: (§2)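 Freshly isolated human PMN (Ficoll-Hypaque, erythrocytes lysed with NH4Cl/EDTA/KHCO3), 4×10^5/mL in HBSS. Preincubated with compound or 1% aqueous DMSO 20 min at 37 °C, then cytochalasin B (5 μg/mL final) 5 min. Stimulated 5 min at 37 °C with C5a or fMLF, or no stimulus for nonspecific release. MPO read with dimethoxybenzidine/H2O2 at pH 6.0, azide-quenched at 2 min, A450. Duplicate or triplicate.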

[3] = organism: Homo sapiens; experiment: Compound was tested for the inhibition of fMLF- induced human neutrophil activation; type: functional; outline: as §2
[4] = target: T1, C5a anaphylatoxin chemotactic receptor 1; experiment: Compound was tested for its ability to inhibit binding of radiolabeled C5a anaphylatoxin chemotactic receptor to intact membrane bound receptor from human neutrophils.; insoluble; outline: as §1
[5] = target: T2, Myeloperoxidase (Homo sapiens, UniProt P05164); experiment: Compound was tested for the induction of nonspecific myeloperoxidase (MPO) release; type: functional; outline: as §2
T2 sequence (P05164 whole entry): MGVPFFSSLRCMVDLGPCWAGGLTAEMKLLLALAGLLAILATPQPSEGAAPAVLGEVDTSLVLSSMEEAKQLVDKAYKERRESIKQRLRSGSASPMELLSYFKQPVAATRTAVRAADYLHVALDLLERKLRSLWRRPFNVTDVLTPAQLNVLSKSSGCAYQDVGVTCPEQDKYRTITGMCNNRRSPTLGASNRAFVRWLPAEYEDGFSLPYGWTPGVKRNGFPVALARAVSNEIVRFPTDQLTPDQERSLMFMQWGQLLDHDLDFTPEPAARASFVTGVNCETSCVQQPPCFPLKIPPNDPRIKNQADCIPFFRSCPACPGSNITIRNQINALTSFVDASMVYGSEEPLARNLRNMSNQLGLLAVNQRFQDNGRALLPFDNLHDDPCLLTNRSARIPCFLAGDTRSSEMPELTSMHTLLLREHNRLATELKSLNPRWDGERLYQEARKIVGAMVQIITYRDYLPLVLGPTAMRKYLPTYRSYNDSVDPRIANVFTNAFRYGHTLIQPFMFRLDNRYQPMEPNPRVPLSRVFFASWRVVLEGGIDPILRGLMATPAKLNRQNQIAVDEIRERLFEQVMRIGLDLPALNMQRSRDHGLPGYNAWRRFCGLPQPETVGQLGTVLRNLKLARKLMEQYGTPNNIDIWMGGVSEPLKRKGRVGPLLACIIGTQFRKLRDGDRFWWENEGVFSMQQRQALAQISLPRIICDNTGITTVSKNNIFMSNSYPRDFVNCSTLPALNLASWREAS

Compound	IC50 [1]	also measured
CCCC(=O)Nc1ccc2nc(C)cc(N)c2c1	> 411 µM	–
COc1cc(C)nc2ccc(NC(=O)/C=C/c3ccccc3Cl)cc12	> 142 µM	–
Cc1cc(N)c2cc(NC(=O)CCc3ccccc3)ccc2n1	> 327 µM	–
Cc1cc(NCc2ccccc2)c2cc(NC(=O)/C=C/c3ccccc3C(F)(F)F)ccc2n1	> 217 µM	–
Cc1cc(N)c2cc(N)ccc2n1	> 577 µM	–
Cc1cc(N)c2cc(NC(=O)/C=C/c3ccccc3C(F)(F)F)ccc2n1	24.2 µM	EC50 [2]: 4 µg/mL (≈ 10.8 µM); EC50 [3]: 4 µg/mL (≈ 10.8 µM)
Cc1cc(N)c2cc(NC(=O)/C=C/c3c(F)c(F)c(F)c(F)c3F)ccc2n1	–	IC50 [4]: Not Active
Cc1cc(N)c2cc(NC(=O)/C=C/c3cccc(C(F)(F)F)c3)ccc2n1	10.8 µM	–
Cc1cc(N)c2cc(NC(=O)/C=C/c3ccc(C(F)(F)F)cc3)ccc2n1	18.8 µM	–
Cc1cc(NCc2ccccc2)c2cc(N)ccc2n1	> 380 µM	–
Cc1cc(N)c2cc(NC(=O)/C=C/c3c(Cl)cccc3Cl)ccc2n1	21.5 µM	EC50 [2]: 4 µg/mL (≈ 10.7 µM); EC50 [3]: 4 µg/mL (≈ 10.7 µM)
CCCCCCCCNc1cc(C)nc2ccc(NC(=O)/C=C/c3ccccc3Cl)cc12	> 222 µM	–
Cc1cc(N)c2cc(NC(=O)/C=C/c3ccccc3)ccc2n1	98.9 µM	–
Cc1cc(NCc2ccccc2)c2cc(NC(=O)C(=O)Nc3ccc4nc(C)cc(NCc5ccccc5)c4c3)ccc2n1	> 86.1 µM	–
Cc1cc(N)c2cc(NC(=O)C(=O)Nc3ccc4nc(C)cc(N)c4c3)ccc2n1	4.99 µM	EC50 [2]: 4 µg/mL (≈ 9.99 µM)
Cc1cc(N)c2cc(NC(=O)CCCCCCCCC(=O)Nc3ccc4nc(C)cc(N)c4c3)ccc2n1	> 97.5 µM	–
Cc1cc(N)c2cc(NC(=O)/C=C/c3ccccc3Cl)ccc2n1	35.5 µM	EC50 [2]: 4 µg/mL (≈ 11.8 µM); EC50 [3]: 5 µg/mL (≈ 14.8 µM)
CCCCCCCCNC(=O)c1ccc2nc(C)cc(N)c2c1	> 319 µM	–
Cc1cc(N)c2cc(NC(=O)Nc3ccc4nc(C)cc(N)c4c3)ccc2n1 [AMINOQUINURIDE]	8.86 µM	EC50 [2]: 15 µg/mL (≈ 40.3 µM)
Cc1cc(N)c2cc(NC(=O)c3ccccc3)ccc2n1	> 361 µM	–
CCCCCCCC(=O)Nc1ccc2nc(C)cc(N)c2c1	100 µM	–
Cc1cc(N)c2cc(NC(=O)c3ccc4ccccc4c3)ccc2n1	91.6 µM	–
Cc1cc(NCc2ccccc2)c2cc(NC(=O)/C=C/c3ccccc3Cl)ccc2n1	> 234 µM	EC50 [2]: < 3 µg/mL; EC50 [5]: 11.7 µM; EC50 [3]: < 3 µg/mL
Cc1ccc2cc(NC(=O)Nc3ccc4nc(C)ccc4c3)ccc2n1	> 146 µM	–
Cc1cc(N)c2cc(C(=O)NCc3ccccc3)ccc2n1	> 343 µM	–
Cc1cc(N)c2cc(NC(=O)CC(=O)Nc3ccc4nc(C)cc(N)c4c3)ccc2n1	43.4 µM	–
Cc1cc(N)c2cc(NC(=O)CCCCC(=O)Nc3ccc4nc(C)cc(N)c4c3)ccc2n1	> 110 µM	–

Reference: ChEMBL document CHEMBL1126141, “Substituted 4,6-diaminoquinolines as inhibitors of C5a receptor binding” (J Med Chem, 1992)
